Sampled rows, rich in hits. Any-hit rate of the full collection: about 5.9%.
T cruzi growth-1: inhibitors of T. cruzi proliferation; inhibition, % at 8.34 µM; 77,000 compounds, 5.9% hits; T. cruzi beta-gal in NIH3T3, GalScreen luminescence, 90 h; AID 624255;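 active = mean inhibition above about 93%, with at least 55% of replicates each passing it, limit read from the data, passing the limit was not always enough; inconclusive = only one of those two conditions holds; inactive = neither condition holds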
Pf Dd2 inh: P. falciparum Dd2 growth inhibition | SYBR Green, 72 h; hits give low values | activity change, % at 10 µM | 94,000 compounds, 2.3% hits; in the data active = activity change below about -80%; inconclusive = no clear call, values can overlap the other calls
IDH1 mut inh: IDH1 R132H (human) inhibition | 70,000 compounds, 0.18% hits | IDH1 R132H reductase, diaphorase/resazurin fluorescence, 60 min | inhibition, % at 10 µM | AID 624101; in the data active = inhibition above about 34%; inconclusive = no clear call, values can overlap the other calls; inactive = below about 11%;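 also: 0% = DMSO and 100% = no enzyme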
Target sequence (O75874 whole entry R132H): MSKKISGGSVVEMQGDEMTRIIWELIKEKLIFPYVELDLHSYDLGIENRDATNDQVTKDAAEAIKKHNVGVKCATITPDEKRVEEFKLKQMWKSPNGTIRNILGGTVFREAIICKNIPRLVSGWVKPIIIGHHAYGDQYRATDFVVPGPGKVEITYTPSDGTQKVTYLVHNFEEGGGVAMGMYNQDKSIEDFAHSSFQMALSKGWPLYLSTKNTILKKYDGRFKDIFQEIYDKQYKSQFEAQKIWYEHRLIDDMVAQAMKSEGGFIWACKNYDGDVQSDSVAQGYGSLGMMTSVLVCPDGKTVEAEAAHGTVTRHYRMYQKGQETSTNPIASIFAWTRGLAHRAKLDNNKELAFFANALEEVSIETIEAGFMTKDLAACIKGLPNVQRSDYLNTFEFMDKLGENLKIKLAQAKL
KDM4C inh: inhibitors of human demethylase GASC-1 KDM4C; AID 720574; 96,000 compounds, 0.15% hits; inhibition, % at 12.5 µM; GST-KDM4C 2-372, H3K9me3 peptide, LANCE TR-FRET;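 active = mean replicate inhibition above about 25%, with at least 55% of replicates also reaching it, limit read from the data, passing the limit was not always enough; inconclusive = only one of those two conditions met; inactive = neither condition met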
Target sequence (Q9H3R0 2-372 limits assumed): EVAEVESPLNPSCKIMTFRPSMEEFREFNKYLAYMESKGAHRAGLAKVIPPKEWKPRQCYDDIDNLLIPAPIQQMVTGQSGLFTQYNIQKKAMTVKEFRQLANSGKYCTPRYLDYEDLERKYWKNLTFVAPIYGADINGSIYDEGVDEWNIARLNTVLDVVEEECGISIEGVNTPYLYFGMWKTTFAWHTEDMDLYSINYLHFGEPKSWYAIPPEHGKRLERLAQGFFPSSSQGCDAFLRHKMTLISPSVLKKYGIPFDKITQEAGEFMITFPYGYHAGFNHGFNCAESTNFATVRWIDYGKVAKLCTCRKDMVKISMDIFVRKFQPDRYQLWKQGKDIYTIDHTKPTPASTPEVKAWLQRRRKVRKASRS
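System – N-terminal GST-fused human GASC-1 (KDM4C) fragment, residues 2-372 · Input – enzyme final amount 10 nM · Technique – LANCE TR-FRET, Eu antibody, ULight-streptavidin, EDTA, ex 340 nm, em 618/671 nm · Medium – HEPES buffer, pH 7.5, plus ascorbate · Incubation – enzyme reaction 30 min, then detection 60 min, both room temperature · Reagent – H3K9me3 peptide with Fe(II)/2OG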
T cruzi growth-2: blocks T. cruzi growth in NIH3T3 host cells; shares compounds with T cruzi growth-1; T. cruzi beta-gal in NIH3T3, GalScreen luminescence, 90 h; inhibition, % at 8.35 µM; 5,600 compounds, 72% hits;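 active = mean replicate inhibition above about 95% and at least 55% of replicates individually reaching it, limit read from the data; inconclusive = only one of the two criteria is met; inactive = neither criterion is met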
T cruzi growth-3: blocks T. cruzi growth in NIH3T3 host cells | 5,600 compounds, 21% hits | T. cruzi beta-gal in NIH3T3, GalScreen luminescence, 90 h | AID 651740 | inhibition, % at 2.09 µM | shares compounds with T cruzi growth-1;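 active = mean inhibition above about 95%, with at least 55% of replicates also reaching it, limit read from the data; inconclusive = meets just one of the two conditions; inactive = meets neither condition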;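 also: plate controls were neutral control median for no effect and positive control median for full effect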
NIH3T3 tox: kills mouse NIH/3T3 fibroblasts; shares compounds with T cruzi growth-1; NIH/3T3 viability, CellTiter-Glo ATP luminescence, 90 h; cytotoxicity (signal decrease), % at 8.35 µM; 5,600 compounds, 14% hits; AID 651742;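 active = mean signal decrease across replicates above about 35% based on untreated-well scatter, with enough replicates individually passing, limit read from the data; inconclusive = no rule stated though some were filed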;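 also: 0% = median of neutral control wells and 100% = median of positive control wells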
NIH3T3 tox 2: cytotoxicity in mouse NIH/3T3 fibroblasts; 5,600 compounds, 56% hits; inhibition, % at 24.9 µM; AID 651744; NIH/3T3 viability, CellTiter-Glo ATP luminescence, 90 h; shares compounds with T cruzi growth-1;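 active = mean loss of cell viability signal at or above a set limit, and enough replicates individually reaching it; inconclusive = meets only the mean limit or only the replicate share; inactive = meets neither condition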;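 also: 0% = median of neutral control wells and 100% = median of positive control wells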
* = called active by the depositor; ? = inconclusive; . = no result given.

SMILES	T cruzi growth-1	Pf Dd2 inh	IDH1 mut inh	KDM4C inh	T cruzi growth-2	T cruzi growth-3	NIH3T3 tox	NIH3T3 tox 2
Cc1cccc(NC(=O)CC2OCCN(Cc3ccccc3)C2=O)c1 (configuration not stated)	.	.	0.1	.	.	.	.	.
COc1ccc(CN(C)C[C@H]2OCCCC[C@@H](C)Oc3ccc(NC(=O)Nc4ccc(C(F)(F)F)cc4)cc3C(=O)N([C@H](C)CO)C[C@@H]2C)cc1	74.5	-66.0	.	.	.	.	.	.
C[C@@H]1CCCCO[C@H](CN(C)Cc2ccc(C(F)(F)F)cc2)[C@@H](C)CN([C@H](C)CO)C(=O)c2cc(NC(=O)Nc3ccc(C(F)(F)F)cc3)ccc2O1	98.5*	-65.8	1.2	1.2	105.0*	112.1*	-0.3	-1.3
CCCn1c(=O)cc(N)n(-c2ccc(Cl)cc2)c1=O	.	.	-0.2	.	.	.	.	.
CC(C)CC#Cc1ccc2c(c1)O[C@@H](CN(C)C(=O)C1CCCCC1)[C@H](C)CN([C@H](C)CO)S2(=O)=O	114.0*	-65.7	-8.5	3.6	100.2*	111.5*	-2.1	103.9*
C[C@H]1CN([C@@H](C)CO)S(=O)(=O)c2ccc(C#CCN(C)C)cc2O[C@@H]1CN(C)Cc1ccccc1	108.3*	-43.6	1.4	4.9	105.0*	93.1	31.4	104.6*
COc1cccc2cc(-c3nnc(SCC(=O)Nc4cccc(SC)c4)n3C)oc12	.	.	0.2	.	.	.	.	.
COc1cc([N+](=O)[O-])ccc1NC(=S)NCc1cn(-c2ccccc2)nc1-c1ccccc1	.	.	-0.3	.	.	.	.	.
C[C@H](CO)N1C[C@H](C)[C@H](CN(C)Cc2ccc(-c3ccccc3)cc2)Oc2c(NC(=O)c3nc4ccccc4s3)cccc2C1=O	63.8	-47.4	.	-4.3	.	.	.	.
COc1ccc(Cl)cc1NC(=O)CSc1nnc(N)s1	.	.	-0.5	.	.	.	.	.
C[C@H](CO)N1C[C@H](C)[C@H](CN(C)Cc2cccc(C(=O)O)c2)OCc2ccccc2-c2c(n(C)c3ccccc23)C1=O	-16.3	49.0	-10.0	0.2	.	.	.	.
COc1ccc2c3c(n(C)c2c1)[C@H](CO)N(C(=O)C1CCC1)CC31CCN(C(=O)Nc2cccc(F)c2)CC1	.	-64.5	.	-0.1	.	.	.	.
C/C=C/c1ccc2c(c1)O[C@H](CN(C)Cc1ccc(F)cc1)[C@H](C)CN([C@H](C)CO)S2(=O)=O	?	-26.9	-2.6	-1.0	107.1*	63.0	14.6	104.4*
C/C=C/c1ccc2c(c1)O[C@@H](CN(C)Cc1ccncc1)[C@@H](C)CN([C@H](C)CO)S2(=O)=O	102.9*	15.0	0.0	14.9	96.3*	93.5	18.6	57.2*
C[C@@H]1CN([C@H](C)CO)C(=O)c2ccccc2-c2ccccc2CO[C@H]1CN(C)S(=O)(=O)c1ccc(C(F)(F)F)cc1	95.7*	-51.7	.	-0.4	?	27.6	-3.6	20.0
C[C@@H]1CCCCO[C@@H](CN(C)C(=O)c2ccccc2)[C@H](C)CN([C@H](C)CO)C(=O)c2cc(NS(=O)(=O)c3ccc(Cl)cc3)ccc2O1	98.0*	-29.8	.	-1.7	111.3*	32.4	21.2	-1.7
CC(C)NC(=O)N[C@@H]1CC[C@H](CCNC(=O)C2CCC2)O[C@@H]1CO	.	-5.8	0.2	-1.7	.	.	.	.
O=S(=O)(c1ccccc1)N1CCCCN2[C@H](C1)[C@H](c1ccc(C#Cc3cccnc3)cc1)[C@@H]2CO	113.9*	-56.0	.	-0.7	104.6*	66.7	15.0	49.5*
C[C@@H]1CN([C@@H](C)CO)S(=O)(=O)c2ccc(C#CC3CC3)cc2O[C@@H]1CN(C)C(=O)Nc1cc(F)ccc1F	103.4*	-13.7	.	-3.0	113.8*	79.1	29.1	28.3*
CC(C)CC#Cc1cnc2c(c1)C(=O)N([C@@H](C)CO)C[C@@H](C)[C@H](CN(C)Cc1cccc(F)c1)O2	103.3*	-57.8	-0.9	-2.0	104.3*	82.6	27.4	107.5*
Cc1ccc(C(=O)N(CC(N)=O)CC(N)=O)cc1	.	.	0.2	.	.	.	.	.
COc1ccccc1S(=O)(=O)N(C)C[C@H]1Oc2cc(Br)ccc2S(=O)(=O)N([C@H](C)CO)C[C@H]1C	.	-19.3	.	-0.7	.	.	.	.
COc1ccc(OC)c(NC(=O)c2ccc(C)c(S(=O)(=O)Nc3ccc(C)cc3)c2)c1	.	.	0.0	.	.	.	.	.
C[C@H]1CN([C@@H](C)CO)C(=O)c2cc(NS(=O)(=O)c3cccs3)ccc2O[C@H]1CN(C)Cc1ccc(C(=O)Nc2ccccc2N)cc1	.	-49.4	.	0.5	.	.	.	.
CO[C@H]1CN(C)C(=O)c2cc(NC(=O)C3CCCCC3)ccc2OC[C@H](C)NC[C@H]1C	106.8*	-5.3	0.1	0.2	9.1	-2.8	6.9	4.4
SMILES	T cruzi growth-1	Pf Dd2 inh	IDH1 mut inh	KDM4C inh	T cruzi growth-2	T cruzi growth-3	NIH3T3 tox	NIH3T3 tox 2
COc1ccccc1-c1ccc2c(c1)O[C@@H](CN(C)CC1CCCC1)[C@H](C)CN([C@@H](C)CO)S2(=O)=O	126.3*	-61.8	-0.6	-1.8	101.2*	99.7*	42.2*	102.5*
Cc1cc(C)cc(N(C(C)C(=O)Nc2cccc(Cl)c2)S(C)(=O)=O)c1 (configuration not stated)	.	.	0.2	.	.	.	.	.
C[C@H]1CCCCO[C@H](CN(C)Cc2ccc(C(F)(F)F)cc2)[C@@H](C)CN([C@@H](C)CO)C(=O)c2cc(NC(=O)c3ccccc3)ccc2O1	73.6	-42.4	1.4	0.7	.	.	.	.
C[C@@H]1CN([C@H](C)CO)C(=O)c2cc(/C=C/c3ccccc3)cnc2O[C@@H]1CN(C)Cc1ccccc1F	115.6*	-23.6	2.6	-2.2	91.9	58.5	-0.6	34.7*
Cc1cc(-c2ccc(Cl)cc2)nc(SCC(=O)Nc2ccccc2)n1	.	.	0.7	.	.	.	.	.
Cc1ccc(S(=O)(=O)N(C)C[C@@H]2Oc3ncc(C#CCC(C)C)cc3C(=O)N([C@@H](C)CO)C[C@H]2C)cc1	117.2*	-25.7	-0.6	0.6	104.5*	84.8	11.4	101.9*
CN(C)CCCNc1ncnc2c1sc1nc(N3CCOCC3)c3c(c12)CCC3	.	.	-0.7	.	.	.	.	.
C/C=C/c1ccc2c(c1)O[C@@H](CN(C)Cc1ccc(F)cc1)[C@H](C)CN([C@@H](C)CO)S2(=O)=O	117.5*	-60.0	-0.1	0.0	98.7*	105.1*	54.0*	104.3*
C[C@H](CO)N1C[C@H](C)[C@H](CN(C)C(=O)Nc2cc(F)ccc2F)Oc2cc(C#CC3CCCC3)ccc2S1(=O)=O	.	-38.5	0.5	-1.0	.	.	.	.
Cc1cc(Br)c2c(c1)C(O)(CC(=O)c1ccco1)C(=O)N2C (configuration not stated)	.	.	0.4	.	.	.	.	.
C[C@@H]1CCCCO[C@@H](CN(C)Cc2ccc(C(F)(F)F)cc2)[C@@H](C)CN([C@@H](C)CO)C(=O)c2cc(NC(=O)c3ccncc3)ccc2O1	35.6	-5.8	1.1	-1.7	.	.	.	.
